Reference: ChEMBL document CHEMBL1133565 (J Med Chem, 2000)

Assays:
[1] = Effective dose for generalization to 10 mg/kg cocaine in rat (value is standard error of the population of 88 independent determinations); type: functional
Mus musculus = species on record: Mus musculus; assay: Effective dose on 8 hr locomotor assay in mice (value is standard error of the population of 72 independent determinations); type: functional
Method in brief: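 Groups of 8 nonhabituated male Swiss-Webster mice (Hsd:ND4, 2-3 months), dosed ip in 0.9% saline vehicle just before testing. Horizontal photobeam breaks counted in 10-min bins for 8 h from 0800 h, one mouse per chamber.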

[2] = biological target: T1, Sodium-dependent serotonin transporter (Homo sapiens, UniProt P31645); assay: Binding affinity against cloned serotonin human transporter using 40-80 PM [125I]RTI
Method in brief: (§1)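 Membranes from cells expressing recombinant human transporters: DAT in C6 cells, later HEK293; SERT and NET in HEK293. Cells lysed (2 mM HEPES, 1 mM EDTA), spun at 30000g, resuspended in 0.32 M sucrose, about 15 µg protein. GF/C filtration. Duplicates; IC50 converted to Ki by Cheng-Prusoff.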
Target sequence in this assay (P31645 whole entry): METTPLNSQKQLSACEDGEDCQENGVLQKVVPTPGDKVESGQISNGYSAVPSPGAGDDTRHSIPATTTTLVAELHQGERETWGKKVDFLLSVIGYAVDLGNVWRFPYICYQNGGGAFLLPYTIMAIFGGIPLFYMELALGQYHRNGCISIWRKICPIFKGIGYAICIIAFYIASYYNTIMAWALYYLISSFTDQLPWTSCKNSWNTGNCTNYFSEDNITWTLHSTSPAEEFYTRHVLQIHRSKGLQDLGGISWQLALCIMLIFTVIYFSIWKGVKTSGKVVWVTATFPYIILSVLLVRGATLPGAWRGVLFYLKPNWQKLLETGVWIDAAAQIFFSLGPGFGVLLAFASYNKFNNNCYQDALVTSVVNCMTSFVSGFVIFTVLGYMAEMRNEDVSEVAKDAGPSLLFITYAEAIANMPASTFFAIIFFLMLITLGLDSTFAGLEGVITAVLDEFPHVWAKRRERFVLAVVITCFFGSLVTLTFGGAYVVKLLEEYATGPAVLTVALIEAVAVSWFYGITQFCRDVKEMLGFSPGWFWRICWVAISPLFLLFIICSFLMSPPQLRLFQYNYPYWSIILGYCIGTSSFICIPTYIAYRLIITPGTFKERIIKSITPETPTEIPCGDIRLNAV

[3] = biological target: T2, Sodium-dependent noradrenaline transporter (Homo sapiens, UniProt P23975); assay: Binding affinity against norepinephrine cloned human transporter using 40-80 pM [125I]RTI
Target sequence in this assay (P23975 whole entry): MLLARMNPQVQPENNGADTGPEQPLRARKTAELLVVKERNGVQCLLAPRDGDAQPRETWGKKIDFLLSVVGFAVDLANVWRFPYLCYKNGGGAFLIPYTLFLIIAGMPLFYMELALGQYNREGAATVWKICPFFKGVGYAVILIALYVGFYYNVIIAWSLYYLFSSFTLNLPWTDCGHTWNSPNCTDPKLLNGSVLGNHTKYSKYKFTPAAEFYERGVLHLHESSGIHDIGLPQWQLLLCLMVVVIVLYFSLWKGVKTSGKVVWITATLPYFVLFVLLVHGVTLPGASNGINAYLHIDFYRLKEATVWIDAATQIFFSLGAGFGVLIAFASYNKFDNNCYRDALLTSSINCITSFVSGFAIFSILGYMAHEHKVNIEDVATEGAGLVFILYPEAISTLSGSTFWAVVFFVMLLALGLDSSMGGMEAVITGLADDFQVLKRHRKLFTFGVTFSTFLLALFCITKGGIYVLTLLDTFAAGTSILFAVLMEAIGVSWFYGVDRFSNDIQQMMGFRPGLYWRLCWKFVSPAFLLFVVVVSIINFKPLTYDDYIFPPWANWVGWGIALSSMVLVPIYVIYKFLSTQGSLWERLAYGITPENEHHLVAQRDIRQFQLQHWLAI

[4] = biological target: T2, Sodium-dependent noradrenaline transporter; assay: Inhibition of reuptake of [3H]-NE (20 nM) by norepinephrine transporter
Target sequence in this assay (P23975 whole entry): as above

[5] = biological target: T3, Sodium-dependent dopamine transporter (Homo sapiens, UniProt Q01959); assay: Binding affinity against cloned human dopamine transporter using 40-80 pM [125I]RTI.; method in brief: as §1
[6] = biological target: T1, Sodium-dependent serotonin transporter; assay: Inhibition of reuptake of [3H]5-HT (20 nM) by serotonin transporter
Method in brief: (§2)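 Uptake used whole confluent cells: hSERT in HEK293; hDAT in C6, later HEK293. Cells were washed and scraped in PBS at 25 °C, then preincubated 10 min with drug in Krebs HEPES at 25 °C. [3H]5HT or [3H]DA was added at 20 nM final for 10 min, then filtered on 0.05% polyethylenimine-soaked filters. Six drug concentrations, each in triplicate.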
Target sequence in this assay (P31645 whole entry): as the sequence (P31645 whole entry) above

[7] = biological target: T3, Sodium-dependent dopamine transporter; assay: Inhibition of reuptake of [3H]DA (20 nM) by dopamine transporter; method in brief: as §2
[8] = biological target: T3, Sodium-dependent dopamine transporter; assay: Ratio of dopamine uptake to dopamine binding
[9] = biological target: Monoamine transporters; serotonin & dopamine (Homo sapiens) (UniProt P31645+Q01959); assay: Ratio of inhibition of serotonin uptake to inhibition of dopamine uptake; type: protein assay
[10] = biological target: T1, Sodium-dependent serotonin transporter; assay: Ratio of serotonin uptake to serotonin binding
Target sequence in this assay (P31645 whole entry, looked up): as the sequence (P31645 whole entry) above

[11] = biological target: T2, Sodium-dependent noradrenaline transporter; assay: Ratio of norepinephrine uptake to norepinephrine binding
Target sequence in this assay (P23975 whole entry, looked up): as the sequence (P23975 whole entry) above

Monoamine transporters; serotonin & dopamine (Homo sapiens), sequence (P31645 whole entry, looked up): as the sequence (P31645 whole entry) above
Monoamine transporters; serotonin & dopamine (Homo sapiens), sequence (Q01959 whole entry, looked up): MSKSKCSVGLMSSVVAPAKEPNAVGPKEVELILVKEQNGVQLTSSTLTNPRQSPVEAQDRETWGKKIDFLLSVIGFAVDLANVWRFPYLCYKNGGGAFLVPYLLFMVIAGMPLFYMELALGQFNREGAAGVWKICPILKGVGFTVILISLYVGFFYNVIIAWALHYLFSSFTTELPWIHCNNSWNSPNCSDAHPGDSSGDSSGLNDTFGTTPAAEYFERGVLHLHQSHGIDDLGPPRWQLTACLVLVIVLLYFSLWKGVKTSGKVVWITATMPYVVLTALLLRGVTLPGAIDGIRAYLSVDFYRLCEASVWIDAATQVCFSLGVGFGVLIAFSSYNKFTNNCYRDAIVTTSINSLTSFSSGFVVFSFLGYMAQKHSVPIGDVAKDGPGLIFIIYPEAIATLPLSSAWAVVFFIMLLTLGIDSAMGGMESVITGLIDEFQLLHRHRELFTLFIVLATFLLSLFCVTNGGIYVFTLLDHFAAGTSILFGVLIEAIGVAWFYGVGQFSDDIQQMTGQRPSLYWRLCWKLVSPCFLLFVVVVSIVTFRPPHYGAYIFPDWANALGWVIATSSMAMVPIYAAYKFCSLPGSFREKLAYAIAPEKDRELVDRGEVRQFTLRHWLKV
T3 sequence (Q01959 whole entry): as the sequence (Q01959 whole entry, looked up) above

## COC(=O)[C@H]1[C@@H](OC(=O)c2ccccc2)C[C@@H]2CC[C@H]1N2C [COCAINE]
[1]
  ED50: 3.61 mg/kg
Mus musculus
  ED50: 7.92 mg/kg

## CN(C)[C@@H]1C[C@@H](c2ccc(Cl)c(Cl)c2)c2ccccc21 (stereo in doubt; (+)) [listing 1 of 2 here]
[2]
  Ki: 0.06 nM
[3]
  Ki: 52 nM
Mus musculus
  ED50: 0.96 mg/kg
[4]
  IC50: 21 nM
[5]
  Ki: 8.7 nM
[6]
  IC50: 6.3 nM
[7]
  IC50: 120 nM

## CN([C@@H]1C[C@@H](c2ccc(Cl)c(Cl)c2)c2ccccc21)C(C)(C)C (relative stereo)
[2]
  Ki: 4700 nM
[3]
  Ki: 440 nM
[8]
  Ratio: 3
[4]
  IC50: 1000 nM
[5]
  Ki: 890 nM
[6]
  IC50: > 10000 nM
[7]
  IC50: 2700 nM

## CN(C)[C@@H]1C[C@@H](c2ccc(Cl)c(Cl)c2)c2ccccc21 (stereo in doubt; (-)) [listing 1 of 2 here]
[2]
  Ki: 3.6 nM
[3]
  Ki: 130 nM
[4]
  IC50: 130 nM
[5]
  Ki: 38 nM
[6]
  IC50: 130 nM
[7]
  IC50: 650 nM

## CC(C)N[C@@H]1C[C@@H](c2ccc(Cl)c(Cl)c2)c2ccccc21
[2]
  Ki: 93 nM
[9]
  Ratio: 4.7
[10]
  Ratio: 2.6
[3]
  Ki: 110 nM
Mus musculus
  ED50: 3.1 mg/kg
[8]
  Ratio: 1.6
[11]
  Ratio: 0.68
[4]
  IC50: 75 nM
[5]
  Ki: 32 nM
[6]
  IC50: 240 nM
[7]
  IC50: 51 nM

## CCCN(C)[C@H]1C[C@@H](c2ccc(Cl)c(Cl)c2)c2ccccc21 (relative stereo)
[2]
  Ki: 200 nM
[9]
  Ratio: 0.8
[10]
  Ratio: 4
[3]
  Ki: 2000 nM
[8]
  Ratio: 0.83
[11]
  Ratio: 0.27
[4]
  IC50: 540 nM
[6]
  IC50: 810 nM
[7]
  IC50: 1000 nM

## CC(C)N(C)[C@H]1C[C@@H](c2ccc(Cl)c(Cl)c2)c2ccccc21
[2]
  Ki: 73 nM
[9]
  Ratio: 1.9
[10]
  Ratio: 25
[3]
  Ki: 650 nM
[8]
  Ratio: 1.4
[4]
  IC50: 1800 nM
[5]
  Ki: 680 nM
[6]
  IC50: 1800 nM
[7]
  IC50: 960 nM

## Clc1ccc([C@@H]2C[C@H](NCc3ccccc3)c3ccccc32)cc1Cl (relative stereo)
[2]
  Ki: 2100 nM
[3]
  Ki: 4800 nM
[4]
  IC50: > 10000 nM
[5]
  Ki: 1100 nM
[6]
  IC50: > 10000 nM
[7]
  IC50: 5300 nM

## CN(C)[C@@H]1C[C@@H](c2ccc(Cl)c(Cl)c2)c2ccccc21 (stereo in doubt; (+)) [listing 2 of 2 here]
[9]
  Ratio: 0.053
[10]
  Ratio: 110
[8]
  Ratio: 14

## CN([C@H]1C[C@@H](c2ccc(Cl)c(Cl)c2)c2ccccc21)C(C)(C)C (relative stereo)
[2]
  Ki: > 10000 nM
[3]
  Ki: 2200 nM
[4]
  IC50: > 10000 nM
[5]
  Ki: 2800 nM
[7]
  IC50: > 10000 nM

## CCN[C@@H]1C[C@@H](c2ccc(Cl)c(Cl)c2)c2ccccc21 (relative stereo)
[2]
  Ki: 2 nM
[9]
  Ratio: 0.21
[10]
  Ratio: 6.5
[3]
  Ki: 48 nM
Mus musculus
  ED50: 1 mg/kg
[8]
  Ratio: 7.5
[4]
  IC50: 28 nM
[5]
  Ki: 8.1 nM
[6]
  IC50: 13 nM
[7]
  IC50: 61 nM

## CCN(C)[C@@H]1C[C@@H](c2ccc(Cl)c(Cl)c2)c2ccccc21 (relative stereo)
[2]
  Ki: 16 nM
[9]
  Ratio: 0.089
[10]
  Ratio: 1.5
[3]
  Ki: 250 nM
Mus musculus
  ED50: 2.7 mg/kg
[8]
  Ratio: 6.9
[11]
  Ratio: 0.6
[4]
  IC50: 150 nM
[5]
  Ki: 39 nM
[6]
  IC50: 24 nM
[7]
  IC50: 270 nM

## CN(C)[C@@H]1C[C@@H](c2ccc(Cl)c(Cl)c2)c2ccccc21 (stereo in doubt; (-)) [listing 2 of 2 here]
[9]
  Ratio: 0.02
[8]
  Ratio: 17

## CN(Cc1ccccc1)[C@@H]1C[C@@H](c2ccc(Cl)c(Cl)c2)c2ccccc21 (relative stereo)
[2]
  Ki: 180 nM
[9]
  Ratio: 6.7
[10]
  Ratio: 21
[3]
  Ki: 2800 nM
Mus musculus
  ED50: 5.7 mg/kg
[8]
  Ratio: 4.6
[4]
  IC50: 1600 nM
[5]
  Ki: 120 nM
[6]
  IC50: 3700 nM
[7]
  IC50: 550 nM
